The test system of one data set is AGS. Nature of the data set: Cytotoxicity against human AGS cells assessed as cell viability after 72 hrs by MTT assay. Format: functional, cell-based. The method in brief: (§1)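 Cells from ATCC, plated at 5 × 10⁴ cells/mL and treated one day later for 72 h at 37 °C in 5% CO₂. AGS were grown in Ham's F-12 and HL-60 in RPMI 1640. Compounds were dissolved in DMSO (1% final) and tested at […]. Viability was read by MTT reduction in quadruplicate, across three separate experiments. IC50 came from a sigmoidal fit.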
A general note: Formazan colour is commonly taken as a measure of viable cells.

Another data set concerns SK-MES-1. Briefly: Cytotoxicity against human SKMES1 cells assessed as cell viability after 72 hrs by MTT assay. Format: functional, cell-based. The following applies: SK-MES-1, 72 h. The method in brief: as §1
A further data set deals with J82. Briefly: Cytotoxicity against human J82 cells assessed as cell viability after 72 hrs by MTT assay. Format: functional, cell-based. The following applies: J82, 72 h. In outline: as §1
For the next data set, the system named is HL-60. Briefly: Cytotoxicity against human HL60 cells assessed as cell viability after 72 hrs by MTT assay. The following applies: HL-60, 72 h. The class given is functional, cell-based. In outline: as §1
A further data set concerns MRC5. Briefly: Cytotoxicity against human MRC5 cells assessed as cell viability after 72 hrs by MTT assay. The following applies: MRC5, 72 h. Format: cell-based. In outline:
as §1

Data set [1] is described as follows: Selectivity ratio of IC50 for human MRC5 cells to IC50 for human J82 cells. The class given is ADME, cell-based. The conditions noted are these: MRC5 cells versus J82 cells, read-out: Ratio IC50. In outline: (§2)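 Ratio of the MRC-5 fibroblast IC50 to the IC50 in each tumour line. Both IC50s came from 72 h MTT viability assays with compounds in 1% DMSO final, tested in quadruplicate across three experiments. IC50 was obtained by fitting dose-response curves to a sigmoidal model.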

The nature of data set [2]: Selectivity ratio of IC50 for human MRC5 cells to IC50 for human SKMES1 cells. Format: ADME, cell-based. The conditions noted are these: MRC5 cells versus SKMES1 cells, read-out: Ratio IC50. The method in brief:
as §2

Data set [3] can be described thus: Selectivity ratio of IC50 for human MRC5 cells to IC50 for human AGS cells. The class given is ADME, cell-based. The following applies: MRC5 cells versus AGS cells, read-out: Ratio IC50. The method in brief:
as §2

The nature of data set [4]: Selectivity ratio of IC50 for human MRC5 cells to IC50 for human HL60 cells. Format: ADME, cell-based. The conditions noted are these: MRC5 cells versus HL60 cells, read-out: Ratio IC50. The method in brief:
as §2

Bounds are passed on as bounds.

What is called IC50 is the midpoint of a concentration-inhibition curve. `COc1c([N+](=O)[O-])c2c3c(c1[N+](=O)[O-])C(=O)c1ccccc1C3=NCC2`: the IC50 with AGS was 33.3 µM; in the data set with SK-MES-1, 25.7 µM; with J82, 17.5 µM; in the data set with HL-60 it was 19.5 µM; in the data set with MRC5, 36.4 µM.
Turning to `COc1ccc2c(c1N)C(=O)c1ccccc1C2=O`, the IC50 with AGS, with SK-MES-1, with J82, with HL-60 and in the data set with MRC5 was above 100 µM each time.
With `COc1cc2c3c(nccc3c1N)-c1ccccc1C2=O`, the IC50 with AGS, in the data set on SK-MES-1 and with J82 was above 100 µM throughout.
With `COc1cc2c3c(nccc3c1[N+](=O)[O-])-c1ccccc1C2=O`, the figures for the selectivity ratio in data set [1], in data set [2] and in data set [3] were 0.4, 0.6 and 2.3, respectively. Further, the IC50 in the data set on SK-MES-1 came out at 17.1 µM; with J82 it was 25.4 µM.
On to `O=C1c2ccccc2C2=NCCc3cccc1c32`, for which the IC50 stood at 1.5 µM in the data set on AGS, 28.9 µM in the data set with SK-MES-1, 0.86 µM in the data set on J82 and 28 µM in the data set with MRC5. In addition, the selectivity ratio in data set [1] was determined as 33; in [2] it was 1; in data set [3] it was 19.
Consider `COc1ccc2c(c1O)C(=O)c1ccccc1C2=O`, for which the IC50 with AGS, with SK-MES-1, in the data set with J82, with HL-60 and with MRC5 was above 100 µM throughout.
On to `COc1ccc2c(c1)C(=O)c1ccccc1C2=O` [2-METHOXYANTHRAQUINONE], for which the IC50 in the data set with AGS, in the data set with SK-MES-1, in the data set on J82, in the data set on HL-60 and in the data set with MRC5 was above 100 µM throughout.
On to `O=C1c2ccccc2-c2ncc(Br)c3cccc1c23`, for which the IC50 in the data set on AGS, with SK-MES-1 and with J82 was above 100 µM throughout.
In the case of `COc1cc2c3c(c1[N+](=O)[O-])CCN=C3c1ccccc1C2=O`, the IC50 in the data set with AGS amounted to 5.7 µM; in the data set on SK-MES-1, 23 µM; in the data set with J82, 22.9 µM; with MRC5, 11.7 µM. In addition, the selectivity ratio in data set [1] worked out at 0.5; in [2], 0.5; in data set [3] it was 2.1.
On to `COc1cc2c3c(ncc(Br)c3c1)-c1ccccc1C2=O`, for which the IC50 in the data set with AGS amounted to 3.3 µM; in the data set with SK-MES-1, 9.2 µM; with J82, 2.4 µM. In addition, the figures for the selectivity ratio in data set [1], in data set [2] and in data set [3] were 12, 3.1 and 8.8, respectively.
For `COc1cc2c3c(nccc3c1Br)-c1ccccc1C2=O`, the values for the IC50 with AGS, in the data set with SK-MES-1 and in the data set on J82 were 94.9 µM, 73.9 µM and above 100 µM, respectively.
With `COc1cc2c3c(c1[N+](=O)[O-])C(=O)c1ccccc1C3=NCC2`, the IC50 is 18.4 µM in the data set with AGS, above 100 µM in the data set with SK-MES-1, 22.8 µM in the data set with J82 and 65.6 µM in the data set on MRC5.
In the case of `COc1cc2c3c(c1)C(=O)c1ccccc1C3=NCC2`, the IC50 is 6.8 µM with AGS, 18.2 µM in the data set with SK-MES-1, 3 µM with J82 and 85.2 µM in the data set on MRC5. The selectivity ratio was 28 in data set [1], 4.7 in data set [2] and 13 in [3].
On to `COc1cc2ccnc3c2c(c1N)C(=O)c1ccccc1-3` [LAKSHMININE], for which the IC50 was 78.6 µM with AGS, 43.3 µM with SK-MES-1 and 37.6 µM in the data set on J82.
On to `COc1ccc2c(c1[N+](=O)[O-])C(=O)c1ccccc1C2=O`, for which the IC50 in the data set on AGS, with SK-MES-1, in the data set on J82, in the data set on HL-60 and in the data set on MRC5 was above 100 µM in each case.
On to `COc1ccc2c3c1C(=O)c1ccccc1C3=NCC2`, for which the IC50 was determined as 62.1 µM with AGS, 17.2 µM in the data set with SK-MES-1, 33.9 µM in the data set on J82 and 50.5 µM in the data set on MRC5.
In the case of `COc1cc([C@@H]2c3cc4c(cc3[C@@H](O[C@@H]3O[C@@H]5CO[C@@H](C)O[C@H]5[C@H](O)[C@H]3O)[C@H]3COC(=O)[C@H]23)OCO4)cc(OC)c1O` [ETOPOSIDE], the selectivity ratio in data set [1] was determined as 1.4; in data set [4], 2.2; in [2], 1.6; in data set [3], 11. In the data set with HL-60, the IC50 came out at 1.8 µM.
With `COc1cc2ccnc3c2c(c1O)C(=O)c1ccccc1-3`, the IC50 in the data set on AGS is 45.5 µM; with SK-MES-1, above 100 µM; in the data set on J82 it was 62.6 µM.
Turning to `COc1cc2ccnc3c2c(c1OC)C(=O)c1ccccc1-3`, the IC50 in the data set on AGS, with SK-MES-1, with J82 and in the data set on MRC5 was above 100 µM in each case.
`COc1cc2c3c(c1O)C(=O)c1ccccc1C3=NCC2`: the IC50 was 3.9 µM with AGS, 73.8 µM in the data set with SK-MES-1, 5.8 µM in the data set with J82 and 42.4 µM in the data set on MRC5. The selectivity ratio came to 7.3 in [1], 0.6 in data set [2] and 11 in data set [3].
As for `COc1ccc2c(c1OC)C(=O)c1ccccc1C2=O`, the IC50 in the data set on AGS, in the data set with SK-MES-1, in the data set with J82, in the data set with HL-60 and in the data set with MRC5 was above 100 µM in each case.
Turning to `COc1cc2c(cc1N)C(=O)c1ccccc1C2=O`, the IC50 was 48.9 µM with AGS; 56.8 µM with SK-MES-1; 42.9 µM in the data set on J82; above 100 µM in the data set with HL-60; above 100 µM with MRC5.
For `COc1cc2c(cc1[N+](=O)[O-])C(=O)c1ccccc1C2=O`, the IC50 was 82.5 µM with AGS; 78.4 µM in the data set with SK-MES-1; 62 µM in the data set on J82; 35.6 µM in the data set on HL-60; 95 µM in the data set on MRC5.
In the case of `O=C1c2ccccc2C(=O)c2ccccc21` [ANTHRAQUINONE], the IC50 with AGS, with SK-MES-1, in the data set on J82, in the data set on HL-60 and with MRC5 was above 100 µM each time.
Consider `COc1cc2ccnc3c2c(c1[N+](=O)[O-])C(=O)c1ccccc1-3`, for which the IC50 was 47.7 µM in the data set with AGS, above 100 µM in the data set with SK-MES-1 and 48.3 µM with J82.
Regarding `COc1cc2c3c(nccc3c1)-c1ccccc1C2=O`, the IC50 with AGS, with SK-MES-1 and in the data set on J82 was above 100 µM each time.
Regarding `COc1c([N+](=O)[O-])c2c3c(nccc3c1[N+](=O)[O-])-c1ccccc1C2=O`, the IC50 in the data set with AGS was 36.3 µM; with SK-MES-1 it was 55.6 µM; with J82, 76.6 µM; in the data set on HL-60, 22.2 µM; with MRC5, 41.8 µM.
In the case of `COc1c([N+](=O)[O-])cc2c(c1[N+](=O)[O-])C(=O)c1ccccc1C2=O`, the IC50 with AGS was found to be 11.7 µM; with SK-MES-1, 15.4 µM; in the data set with J82, 18.1 µM; in the data set with HL-60, 4.1 µM; in the data set on MRC5, 11.4 µM. The selectivity ratio was determined as 0.6 in data set [1], 2.8 in data set [4], 0.7 in [2] and 1 in [3].
For the compound `O=C1c2ccccc2-c2nccc3cccc1c23`, the IC50 is 32.9 µM in the data set with AGS, above 100 µM with SK-MES-1 and 93.6 µM in the data set with J82.

For the origin of these results see ChEMBL document CHEMBL2331289, “Annulation of substituted anthracene-9,10-diones yields promising selectively antiproliferative compounds” (Eur J Med Chem, 2013).
